Screening results (PubChem)
TRPC4 block: blocks the mouse TRPC4 cation channel; Q9QUQ5; HEK293 TRPC4beta/mu-opioid, DAMGO-evoked Fluo4 calcium flux; stronger effect = lower value; B-score at 10 µM; 300,000 tested, 0.39% active;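 active = B-score over 3 SD under the library average, no early fluorescence shift, positive overall ratio signal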
Target sequence (Q9QUQ5 whole entry, looked up): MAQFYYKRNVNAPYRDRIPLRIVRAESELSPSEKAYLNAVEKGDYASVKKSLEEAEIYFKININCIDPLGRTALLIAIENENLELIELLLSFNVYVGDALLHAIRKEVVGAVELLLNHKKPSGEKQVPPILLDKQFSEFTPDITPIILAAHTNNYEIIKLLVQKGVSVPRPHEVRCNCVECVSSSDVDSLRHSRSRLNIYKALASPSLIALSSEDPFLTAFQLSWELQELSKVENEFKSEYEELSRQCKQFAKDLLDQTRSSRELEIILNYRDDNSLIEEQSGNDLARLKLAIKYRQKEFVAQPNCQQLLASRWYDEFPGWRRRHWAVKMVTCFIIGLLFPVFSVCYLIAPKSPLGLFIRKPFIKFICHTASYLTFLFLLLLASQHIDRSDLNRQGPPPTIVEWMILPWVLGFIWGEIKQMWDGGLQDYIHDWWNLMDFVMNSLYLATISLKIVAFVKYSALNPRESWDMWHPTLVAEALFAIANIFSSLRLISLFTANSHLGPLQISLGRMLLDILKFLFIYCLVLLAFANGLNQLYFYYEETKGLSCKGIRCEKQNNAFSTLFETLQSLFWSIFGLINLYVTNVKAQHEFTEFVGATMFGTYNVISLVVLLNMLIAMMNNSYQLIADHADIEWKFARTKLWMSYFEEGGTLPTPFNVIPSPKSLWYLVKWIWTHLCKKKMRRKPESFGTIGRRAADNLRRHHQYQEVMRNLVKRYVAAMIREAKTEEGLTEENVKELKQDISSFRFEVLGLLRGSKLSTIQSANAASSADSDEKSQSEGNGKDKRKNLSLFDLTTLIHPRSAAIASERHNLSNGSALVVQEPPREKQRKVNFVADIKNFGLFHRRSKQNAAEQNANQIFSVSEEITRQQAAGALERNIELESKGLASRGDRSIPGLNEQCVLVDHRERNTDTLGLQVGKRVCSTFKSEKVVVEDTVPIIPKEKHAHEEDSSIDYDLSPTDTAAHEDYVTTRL
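Signal: kinetic Fluo4 fluorescence imaging of calcium influx. Material: stable TRPC4beta/mu-opioid receptor HEK293 cells. Probe or stimulus: DAMGO in two steps, submaximal then maximal.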
TRPC4 agonist: opens the mouse TRPC4 cation channel | Q9QUQ5 | 310,000 tested, 0.49% active | B-score at 10 µM | HEK293 TRPC4beta/mu-opioid, Fluo4 calcium fluorescence; stronger effect = higher value | AID 2237;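 active = B-score above 5 SD of library B-scores, and initial fluorescence ratio not above library mean plus 5 SD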;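 also: positive B-score marks a calcium rise read as TRPC4 activation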
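System – HEK293 cells stably co-expressing mouse TRPC4beta and mu-opioid receptor · Signal – Fluo4 calcium-sensitive dye fluorescence, kinetic, 1 Hz baseline · Benchmarks – buffer (low) and maximal DAMGO (high) · Read-out – B score of integrated fluorescence ratio per well · Incubation – dye loading 45 min room temperature, 110 s kinetic read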
TRPC6 inhibitor: mouse TRPC6 channel inhibition; Q61143; HEK293-TRPC6, membrane potential dye, ACh-evoked depolarization; stronger effect = lower value; B-score at 10 µM; 310,000 tested, 1.1% active; AID 2553;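 active = B-score under library mean minus 3 SD, initial fluorescence not abnormally high, positive integrated signal ratio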;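 also: B-score derived from integrated fluorescence ratio over the kinetic read; more negative B-score means stronger inhibition of depolarization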
TRPC6 activator: mouse TRPC6 channel activation; Q61143; HEK293-TRPC6 membrane potential dye fluorescence; stronger effect = higher value; B-score at 10 µM; 310,000 tested, 0.13% active; AID 2550;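 active = B-score of the integrated fluorescence ratio above library mean plus 3 SD, and starting fluorescence ratio within library mean plus 5 SD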;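 also: higher score means more depolarization so channel activation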
TRPC4 potent: allosterically enhances the mouse TRPC4 cation channel. HEK293 TRPC4beta/mu-opioid, DAMGO EC20, Fluo-4 Ca2+ flux; stronger effect = higher value. 310,000 tested, 0.42% active. Q9QUQ5. AID 2227. B-score at 10 µM;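 active = B-score of calcium response area above 5 SD of library B-scores, with initial fluorescence ratio within 5 SD of library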;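 also: B-score of integrated fluorescence ratio over time as area under calcium response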
An asterisk follows results filed as active; i = inactive. In the library only some 2.3% were active in any assay of this set; here they are far more common.

SMILES	TRPC4 block	TRPC4 agonist	TRPC6 inhibitor	TRPC6 activator	TRPC4 potent
[O-]/[N+](=C\c1ccncc1)c1ccc(Br)cc1	i	i	i	i	i
CNC(=S)N(Cc1ccco1)Cc1cc2cc(OC)ccc2[nH]c1=O	i	i	i	i	i
CNc1nc(N2CCc3ccccc32)ncc1F	i	i	i	i	47*
O=S(=O)(c1cccs1)N1CCN(c2ccnc3cc(Cl)ccc23)CC1	i	i	i	i	11*
CCCn1c(CN2CCN(c3cccc(Cl)c3)CC2)nc2c1c(=O)n(C)c(=O)n2C	i	i	i	i	12*
CCCc1cc(C(=O)Cc2ccc(C(=O)OCC)o2)c(O)cc1O	i	i	-5.46*	i	i
CCSc1nc(-c2ccccc2)c(C#N)c(=O)[nH]1	i	i	i	i	i
COc1ccc(-c2nc(CSCC(=O)NC3CCN(Cc4ccccc4)CC3)c(C)o2)cc1OC	i	116*	i	i	i
CCOC(=O)C(CCCCOc1cccc(CC)c1)C(=O)OCC	i	i	i	i	i
Cc1ccc([N+](=O)[O-])c(OCCN2CCCCCC2)c1	i	i	i	i	i
CC1(C)CC(=O)C2=C(C1)NCN(Cc1ccccc1)C2	i	i	i	i	i
Cc1ccccc1OCCCCCn1ccnc1	i	61*	i	i	i
O=S(=O)(Cc1cc(Cl)nc(-c2ccncc2)n1)c1ccccc1	i	i	i	i	i
CN(Cc1ccccc1)C(=O)C1CCCN(Cc2cccc(Cl)c2)C1 (stereo unspecified)	-8*	i	i	i	i
CC(C)c1ccc2c(c1)C(N1CCNCC1)Cc1ccc(F)cc1S2 (stereo unspecified)	i	i	i	i	i
Cc1ccc(NC(=S)N2CCCN(Cc3ccc(F)cc3)C2)c(C)c1	i	60*	i	i	i
Clc1ccc(CONc2ncnc3nonc23)c(Cl)c1	i	i	i	i	30*
Cc1ccc2oc(C(=O)N3CCC(O)(c4ccccc4)CC3)c(C)c2c1	i	i	i	i	15*
CC(=O)NC1=NN(C(C)=O)C2(CCCCC2)S1	i	i	i	i	i
O=[N+]([O-])c1ccccc1CN1CCN(S(=O)(=O)c2ccccc2)CC1	i	i	i	i	17*
CCOC(=O)c1cnc2c(C)cccc2c1NCCc1ccc(OC)c(OC)c1	-6*	i	i	i	i
Cn1c(=O)n(CCCO)c(=O)c2c1nc1n2CCCN1Cc1ccccc1	-6*	i	i	i	i
O=C(Nc1scc(-c2ccc(F)cc2)c1C(=O)O)c1ccco1	i	i	i	i	i
Cc1ccc(C(=O)NCCCNCCCNC(=O)c2ccc(C)nc2)cn1	i	i	i	i	i
CN1CCN(c2cc3c(c4c2[nH]c2ccccc24)C(=O)CC(C)(C)C3)CC1	i	79*	i	i	i
SMILES	TRPC4 block	TRPC4 agonist	TRPC6 inhibitor	TRPC6 activator	TRPC4 potent
CC1(C)CC(=O)c2cc(OCC(=O)NCCN3CCCc4ccccc43)ccc2O1	i	i	i	i	i
Clc1ccc(SCCCCn2ccnc2)cc1	i	75*	i	i	i
Oc1ccc(Cc2ncc(C(F)(F)F)cc2Cl)cc1	i	i	i	i	i
CCN1/C(=C/c2ccc3cccc(C)c3[n+]2CC)Sc2ccccc21	-6*	335*	i	i	15*
Cc1[nH]c2ccc(-c3nnc(SCC(=O)N4CCCc5ccccc54)o3)cc2c1C	i	i	i	i	i
O=C(NCc1ccc(Cl)cc1)N1CCN(S(=O)(=O)c2ccccc2)CC1	i	i	i	i	i
O=C(NCc1ccccc1)C1=C[C@@H](c2ccc(Br)cc2)C[C@@H](OCc2ccc(CO)cc2)O1	i	i	i	i	i
Nc1cccc(Oc2c(F)c(F)c(Oc3cccc(N)c3)c(F)c2F)c1	i	i	i	i	i
CCN(CC)CCCNC(=O)c1ccc2c(SCC(=O)O)c3c(nc2c1)CCC3	i	i	i	i	i
CCN1CCN(c2nc(N)c([N+](=O)[O-])c(Nc3ccc(C)c(C)c3)n2)CC1	i	i	i	i	29*
CCCc1nc(SC2CCCC2)c2c(=O)n(C)c(=O)n(C)c2n1	-5*	i	i	i	i
C=CCNC(=S)Nc1sc2c(c1C#N)CCCC2	i	i	i	i	i
Nc1ccc(-c2nc3c(ccc4ccccc43)[nH]2)cc1	i	i	-9.51*	i	i
O=C1CSC(c2cccc(F)c2)N1c1c(F)cccc1F (stereo unspecified)	i	i	i	i	i
CCCNC(=O)c1c(O)c2cccc3c2n(c1=O)CCC3	i	i	i	i	i
CCCCC(=O)Nc1cccc2c1C(=O)N(c1ccccc1)C2=O	i	i	i	i	24*
Cc1c(Cl)cccc1NC(=S)N1CCCN(Cc2ccc(F)cc2)C1	i	44*	i	i	i
Clc1ccc(N=C2SCC3CCCCN23)cc1 (stereo unspecified)	i	i	i	i	23*
CCCCCCCC[n+]1cccc2c3ccccc3ccc21	-6*	i	i	i	i
Cc1ccc(NC(=O)CN2CCc3ccccc3C2)cc1F	-7*	i	i	i	i
COc1ccc2oc(C(=O)c3ccccc3)c(NC(=O)CN3CCN(C)CC3)c2c1	i	51*	-8.12*	i	19*
CCCCN(CC)CCNC(=O)c1ccc2c(Cl)c3c(nc2c1)CCC3	i	132*	i	i	12*
COc1ccc(CNCCC(c2ccccc2)c2ccc3c(c2)OCO3)cc1 (stereo unspecified)	i	125*	i	i	i
COCc1nnc(NC(=O)c2ccc(S(=O)(=O)N3CCCC3)cc2)o1	i	i	i	i	i
CCCC1Cc2nc(N3CCCCC3)c(C#N)cc2CO1 (stereo unspecified)	i	i	i	i	10*
